{"source": "paper PMC10203381", "about": "(Plant Communications, 2022)", "key": {"SlDXS1 [1]": {"target": "T1, SlDXS1 (Solanum lycopersicum, UniProt Q9XH50)", "T1 sequence (Q9XH50 58-719)": "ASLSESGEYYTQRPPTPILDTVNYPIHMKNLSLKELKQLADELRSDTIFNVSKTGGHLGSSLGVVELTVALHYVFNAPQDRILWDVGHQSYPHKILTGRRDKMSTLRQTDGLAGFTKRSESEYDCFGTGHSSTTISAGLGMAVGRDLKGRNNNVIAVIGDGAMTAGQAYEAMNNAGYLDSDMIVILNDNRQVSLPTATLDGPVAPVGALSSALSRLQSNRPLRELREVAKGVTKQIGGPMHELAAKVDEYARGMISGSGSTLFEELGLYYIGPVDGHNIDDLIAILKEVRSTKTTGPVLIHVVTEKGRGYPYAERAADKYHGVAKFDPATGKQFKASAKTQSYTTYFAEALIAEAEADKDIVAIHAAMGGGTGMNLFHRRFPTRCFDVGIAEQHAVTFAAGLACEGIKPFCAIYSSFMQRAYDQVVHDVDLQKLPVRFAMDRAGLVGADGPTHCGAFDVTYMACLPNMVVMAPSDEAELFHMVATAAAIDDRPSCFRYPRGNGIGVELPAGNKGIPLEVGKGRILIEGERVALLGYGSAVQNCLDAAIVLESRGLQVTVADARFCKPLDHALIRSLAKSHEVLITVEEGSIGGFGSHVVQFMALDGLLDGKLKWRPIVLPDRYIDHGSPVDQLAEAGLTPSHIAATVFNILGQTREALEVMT", "assay_type": "cell-based"}, "[2]": {"tested_on": "E. coli EcAB4-10 cells (EcDXS activity)"}, "EcDXS": {"target": "T2, EcDXS (Escherichia coli, UniProt P77488)", "T2 sequence (P77488 1-620)": "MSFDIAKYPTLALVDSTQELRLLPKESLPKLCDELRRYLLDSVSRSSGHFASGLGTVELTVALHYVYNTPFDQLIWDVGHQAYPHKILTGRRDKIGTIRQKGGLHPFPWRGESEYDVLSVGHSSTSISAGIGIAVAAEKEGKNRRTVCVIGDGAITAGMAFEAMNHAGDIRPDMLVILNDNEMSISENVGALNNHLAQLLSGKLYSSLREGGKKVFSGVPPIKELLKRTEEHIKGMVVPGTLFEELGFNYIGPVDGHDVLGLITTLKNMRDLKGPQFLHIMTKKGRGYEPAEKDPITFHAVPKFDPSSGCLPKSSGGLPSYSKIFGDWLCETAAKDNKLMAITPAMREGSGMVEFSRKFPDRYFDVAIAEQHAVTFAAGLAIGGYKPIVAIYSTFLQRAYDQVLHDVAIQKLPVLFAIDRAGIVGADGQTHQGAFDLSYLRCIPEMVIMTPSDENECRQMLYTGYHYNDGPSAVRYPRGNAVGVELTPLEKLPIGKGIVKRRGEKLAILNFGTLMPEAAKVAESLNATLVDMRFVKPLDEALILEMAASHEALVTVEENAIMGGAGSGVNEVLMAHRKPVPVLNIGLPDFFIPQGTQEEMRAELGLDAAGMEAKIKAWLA", "assay_type": "cell-based"}, "SlDXS1 [3]": {"target": "T1, SlDXS1", "assay": "Isothermal titration calorimetry", "assay_type": "binding"}, "[4]": {"tested_on": "MEP pathway intermediates in N. benthamiana leaves", "assay_type": "in vivo, Nicotiana benthamiana", "details": "leaves infiltrated with SlDXS1, FSM 200 μM or NF 40 μM, 5 dpi; for Metabolite concentration DXP: control 7.69; for Metabolite concentration MEP: control 351.35; for Metabolite concentration MEcPP: control 671.68"}, "SlDXS1-GFP": {"tested_on": "SlDXS1-GFP", "assay_type": "in vivo, Nicotiana benthamiana", "details": "3 dpi; for number of fluorescent spots (SlDXS1-GFP aggregates) per chloroplast: FSM 200 μM or NF 40 μM, compared with untreated controls", "how_it_was_run": "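Agrobacterium GV3101 carrying SlDXS1-GFP was resuspended to OD600 0.8 in 10 mM MgCl2, 10 mM MES, 150 μM acetosyringone, pH 5.6. It was held 1.5 h at 28°C, then mixed 9:1 with an HcPro silencing-suppressor strain. FSM 200 μM, NF 40 μM or water was added before infiltrating leaves of 4-week-old plants. At 3 dpi, confocal imaging used 488 nm excitation and BP515-525 emission alongside chlorophyll fluorescence. Chloroplast and GFP-dot areas were measured from ≥7 images of different leaves, shown as mean and SD.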"}, "SlDXS1 [5]": {"tested_on": "SlDXS1", "assay_type": "in vivo, Nicotiana benthamiana", "details": "FSM 200 μM or NF 40 μM; 5 dpi; compared with mock-treated controls", "how_it_was_run": "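Agrobacterium GV3101 carrying untagged SlDXS1 at OD600 0.8 in MES/MgCl2/acetosyringone buffer, pH 5.6, was mixed 9:1 with an HcPro strain. FSM 200 μM, NF 40 μM or water was added before infiltrating 4-week-old leaves. At 5 dpi, about 300 mg of frozen tissue was extracted in TKMES with protease inhibitors and Triton, then cleared at 2800 g, 4°C. Samples in non-denaturing loading buffer were run on 7% SDS-PAGE and blotted with anti-DXS 1:500 overnight at 4°C.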"}, "N. benthamiana leaves": {"tested_on": "N. benthamiana leaves", "assay": "Leaf bleaching after infiltration with inhibitors", "assay_type": "in vivo, Nicotiana benthamiana", "details": "FSM 200 μM or NF 40 μM in the agroinfiltration mixture; observed at 5 dpi", "how_it_was_run": "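Leaves of 4-week-old plants were agroinfiltrated with an SlDXS1 construct plus an HcPro silencing suppressor (9:1). FSM 200 μM, NF 40 μM or water was included in the infiltration mixture. Bleaching was scored visually at 5 dpi.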"}}}
{"molecule": "C[C@@](O)(CCO)CC(=O)O", "note": "[MVA, mevalonic acid]", "values": [{"measurement": "proportion of SlDXS1 dimers", "setting": "SlDXS1 [1]", "value": "proportion of dimers decreased"}, {"measurement": "ratio of insoluble (aggregated) to soluble SlDXS1 protein", "setting": "SlDXS1 [1]", "value": "higher ratio of insoluble (aggregated) to soluble"}, {"measurement": "cell growth (OD600)", "setting": "[2]", "value": "did not show any growth impairment"}, {"measurement": "intracellular DXP levels", "setting": "[2]", "value": "much lower"}, {"measurement": "intracellular IPP/DMAPP levels", "setting": "[2]", "value": "markedly increased"}, {"measurement": "proportion of EcDXS dimers", "setting": "EcDXS", "value": "proportion of dimers decreased"}, {"measurement": "ratio of insoluble (aggregated) to soluble EcDXS protein", "setting": "EcDXS", "value": "higher ratio of insoluble (aggregated) to soluble"}]}
{"molecule": "Cc1ncc(C[n+]2csc(CCO[P@](=O)(O)OP(=O)(O)O)c2C)c(N)n1", "note": "[TPP, thiamine diphosphate]", "values": [{"measurement": "Kd", "setting": "SlDXS1 [3]", "value": "4.2 ± 0.7", "unit": "µM"}]}
{"molecule": "CNc1cnn(-c2cccc(C(F)(F)F)c2)c(=O)c1Cl", "note": "[NF, norflurazon]", "values": [{"measurement": "Metabolite concentration DXP", "setting": "[4]", "value": 5.73, "unit": "pg/mg dry weight"}, {"measurement": "Metabolite concentration MEP", "setting": "[4]", "value": 175.33, "unit": "pg/mg dry weight"}, {"measurement": "Metabolite concentration MEcPP", "setting": "[4]", "value": 405.61, "unit": "pg/mg dry weight"}, {"measurement": "number of fluorescent spots (SlDXS1-GFP aggregates) per chloroplast", "setting": "SlDXS1-GFP", "value": "lower amounts"}, {"measurement": "size of the fluorescent spots (SlDXS1-GFP aggregates)", "setting": "SlDXS1-GFP; NF 40 μM", "value": "larger"}, {"measurement": "dimer-to-monomer ratio of SlDXS1", "setting": "SlDXS1 [5]", "value": "decreased"}, {"measurement": "leaf phenotype", "setting": "N. benthamiana leaves", "value": "bleaching phenotype"}]}
{"molecule": "O=CN(O)CCCP(=O)(O)O", "note": "[FSM, fosmidomycin]", "values": [{"measurement": "Metabolite concentration DXP", "setting": "[4]", "value": 641.99, "unit": "pg/mg dry weight"}, {"measurement": "Metabolite concentration MEP", "setting": "[4]", "value": 7.67, "unit": "pg/mg dry weight"}, {"measurement": "Metabolite concentration MEcPP", "setting": "[4]", "value": 31.03, "unit": "pg/mg dry weight"}, {"measurement": "number of fluorescent spots (SlDXS1-GFP aggregates) per chloroplast", "setting": "SlDXS1-GFP", "value": "higher amounts"}, {"measurement": "dimer-to-monomer ratio of SlDXS1", "setting": "SlDXS1 [5]", "value": "increased"}, {"measurement": "leaf phenotype", "setting": "N. benthamiana leaves", "value": "bleaching phenotype"}]}
